Screening results as filed in PubChem.
This is a sample that favours compounds with a hit; in the whole collection about 3.7% have one here.
GPR7 antag: blocks human GPR7 receptor signaling; AID 1861; inhibition, % at 4.4 µM; hit rate 1.1% among 290,000; P48145; GPR7-expressing cells, fluorescence antagonist assay; in the data active means inhibition above about 16%, passing the limit was not always enough;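 further: cells stimulated with the agonist NPW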
CHO parental Ca: counter-screen: ATP calcium response change in parental CHO cells; parental CHO-K1, ATP-induced calcium, Fluo-8 fluorescence; inhibition, % at 5.6 µM; hit rate 0.63% among 330,000; AID 463079;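 active means inhibition above that plate's mean sample inhibition plus 3 SD, cut at about 26% in these data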
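Test system: untransfected parental CHO cell line. Compound: one dose, 5.6 µM nominal. Detection: intracellular calcium via Fluo-8 no-wash fluorescent dye. Measure: % inhibition. Benchmarks: ATP-challenged DMSO wells low, unchallenged DMSO wells high.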
OX1R antag-1: blocks the human orexin 1 receptor | AID 485270 | inhibition, % at 6.6 µM | hit rate 1.8% among 330,000 | O43613 | OX1R-expressing cells, FRET antagonist read-out; in the data active means inhibition mostly above about 38%, no sharp cut-off; inactive means mostly below about 40%
Target sequence (O43613 whole entry, looked up): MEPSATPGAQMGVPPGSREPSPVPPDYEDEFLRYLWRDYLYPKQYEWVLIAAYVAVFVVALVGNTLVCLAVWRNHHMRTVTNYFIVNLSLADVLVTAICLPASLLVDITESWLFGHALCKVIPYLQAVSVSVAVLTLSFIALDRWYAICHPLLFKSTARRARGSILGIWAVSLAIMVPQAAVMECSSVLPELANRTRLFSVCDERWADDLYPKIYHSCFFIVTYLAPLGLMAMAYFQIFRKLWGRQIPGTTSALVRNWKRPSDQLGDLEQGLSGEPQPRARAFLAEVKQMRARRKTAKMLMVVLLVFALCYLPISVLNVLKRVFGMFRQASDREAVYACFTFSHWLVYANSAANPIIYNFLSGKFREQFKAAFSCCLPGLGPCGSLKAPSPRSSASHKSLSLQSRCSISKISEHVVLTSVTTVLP
EP2 mod: EP2 receptor (human) modulation. hit rate 0.83% among 260,000. induction, % at 25 µM. EP2-expressing cells, cAMP HTRF FRET, PGE2 co-stimulation. P43116. AID 940;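 active means compounds whose cAMP rise, as percent of the full-agonist control response, exceeds 60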;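 further: rat C6 glioma line stably carrying human EP2 under a CMV promoter; the protocol text gives 20 µM as final concentration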
PGE2 EP2 inh: EP2 receptor (human) inhibition. P43116. C6 glioma cells expressing human EP2, cAMP TR-FRET; cells stimulated with saturating PGE2. inhibition, % at 25 µM. hit rate 0.52% among 260,000;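 active means percent inhibition above 40 after rounding to a whole number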;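 further: rat C6 glioma host cells with rolipram phosphodiesterase inhibitor present; the protocol text gives 20 µM as final concentration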
OX1R antag-2: blocks the human orexin 1 receptor; CHO/OX1R cells, Fluo-8 calcium fluorescence, orexin A; hit rate 0.43% among 330,000; inhibition, % at 5 µM; O43613;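 active means inhibition above its plate's threshold, mean inhibition of all tested compounds on the plate plus 3 SD, cut at about 37% in these data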
Hits are given with their value; - = inactive; . = not tested or not shown.

SMILES | GPR7 antag | CHO parental Ca | OX1R antag-1 | EP2 mod | PGE2 EP2 inh | OX1R antag-2
O=S(=O)(c1ccc(F)c(F)c1F)N1CCN(c2ncnc3sccc23)CC1 | . | - | - | . | . | -
CCc1ccc(-c2cnc3nc[nH]c(=O)c3n2)cc1 | . | - | 43.5 | . | . | -
COc1cccc(/C=N/n2c(-c3cc(C)[nH]n3)n[nH]c2=S)c1OC | - | - | - | - | - | -
COCCNC(=O)CCc1c(C)nc2c(c(C)nn2-c2ccc(C)cc2)c1C | - | - | - | . | . | -
COc1ccc(-c2cc3nccc(C4CCN(C(=O)OC(C)(C)C)CC4)n3n2)cc1OC | . | . | . | 80 | . | .
Cc1nc(Nc2ccc3c(c2)OCCO3)c2oc3ccccc3c2n1 | - | - | 55.0 | - | - | -
COCCNC(=O)C(c1ccc(O)cc1)N(Cc1cccs1)C(=O)CCC(=O)Nc1ccccn1 (centres undefined) | - | - | - | . | . | -
Cc1ccc(OCCn2nnc3ccccc32)cc1C | - | - | - | . | . | -
CCOCCCNC(=O)CCC(=O)NNc1nc2ccccc2c2nc(-c3ccccc3)nn12 | - | - | 53 | - | - | -
O=C(CCS(=O)(=O)Cc1ccccc1)N1CCN(Cc2ccccc2)CC1 | - | - | - | - | - | -
CCc1ccc(NC(=O)C2CCCN2C(=O)NC2CCCCC2)cc1 (centres undefined) | - | - | - | . | . | -
CCc1ccccc1NC(=O)c1cc(-c2ccco2)on1 | - | - | - | . | . | -
CSc1ccccc1NC(=O)CN(c1cccc(C)c1)S(C)(=O)=O | - | - | - | - | - | -
CS(=O)(=O)N(CC(=O)NC1CC2CCC1C2)c1cccc(C(F)(F)F)c1 (centres undefined) | - | - | - | - | - | -
Cc1nn(C(=O)c2cccs2)c(C)c1CN1C(=O)c2ccccc2C1=O | - | - | - | - | - | -
COc1cc(NS(=O)(=O)c2ccc(NC(=S)NC(=O)c3sc4cc(F)ccc4c3Cl)cc2)nc(OC)n1 | - | - | - | - | 95 | -
O=S(=O)(NCc1ccc2c(c1)OCO2)c1ccc2c(c1)oc1ccccc12 | - | - | 44.0 | - | - | -
Cc1ccc(C)n1-c1cc([N+](=O)[O-])ccc1-n1ccnc1 | - | - | - | - | - | -
O=C1/C(=C\c2ccc(Br)o2)SC(=Nc2ccccc2)N1c1ccccc1 | - | - | 62 | - | - | -
O=C(CNC(=O)c1ccccc1F)OCC(=O)c1ccc(Cl)s1 | - | - | - | . | . | -
Cc1c(C(=O)Nc2ccccn2)oc2ccccc12 | - | - | 52.3 | - | - | -
COC(=O)C1=C(C)N=C2SC(C)C(=O)N2C1c1cccc(F)c1 (centres undefined) | - | - | - | - | - | -
COc1ccc(NC(=O)[C@H](Cc2c[nH]c3ccccc23)NC(=O)[C@@H]2Cc3ccccc3CN2)cc1 | - | - | - | . | . | -
CCc1cc2cc(C)ccc2nc1SCC(=O)NNC(=O)c1ccco1 | - | - | 48 | . | . | -
CCc1noc(C)c1C(=O)OCC(=O)Nc1nc(-c2ccc(F)c(F)c2)cs1 | . | 35.8 | - | . | . | 69.0
SMILES | GPR7 antag | CHO parental Ca | OX1R antag-1 | EP2 mod | PGE2 EP2 inh | OX1R antag-2
Cc1cn([C@@H](CCCCNC(=O)OC(C)(C)C)C(=O)NCCCCCCCCCCC(=O)N2CCN(C(=O)OC(C)(C)C)CC2)nn1 | . | 61 | 61 | . | . | -
Cc1nc(Sc2ccccc2)c(C#N)c(C)c1[N+](=O)[O-] | - | - | - | 61.0 | - | -
COc1cc(OC)c2cc(C(=O)N/N=C/c3ccccc3O)[nH]c2c1 | - | - | 61.8 | . | . | -
CCCCn1c(=NC(=O)c2ccco2)c(C(=O)OCC)cc2c(=O)n3ccccc3nc21 | - | - | 76 | - | - | -
CC(C)OC(=O)C(C)Nc1n[nH]c(=S)[nH]c1=O (centres undefined) | - | . | . | - | 105 | .
CCCCNS(=O)(=O)c1ccc2nc(SCC(=O)Nc3sccc3C#N)[nH]c2c1 | - | 47 | 76 | - | - | 54
COc1ccc(S(=O)(=O)N2CCN(c3ncccn3)CC2)cc1OC | - | - | - | - | - | -
COc1ccc(/C=C/C(=O)NC(=S)Nc2ccc(S(=O)(=O)Nc3nccnc3OC)cc2)cc1 | - | - | - | - | 40.4 | -
COc1ccc(C(=O)Nn2c(C)nc3ccccc3c2=O)c(OC)c1 | - | - | - | . | . | -
COC(=O)c1cc(C(=O)OCC(=O)N2CCCCC2)cc([N+](=O)[O-])c1 | . | - | 55.6 | . | . | -
O=C(COc1ccc2ccccc2c1Br)Nc1ccncc1 | - | 41 | - | . | . | -
COC(=O)COc1cc2ccccc2cc1C(=O)Nc1ccccc1 | - | - | - | - | - | -
OC(COc1ccccc1)CN1CCN(C(c2ccccc2)c2ccccc2)CC1 (centres undefined) | - | - | - | . | . | -
COc1cccc(CNC(=O)c2cc3c(C)nc4ccccc4c3o2)c1 | - | - | - | - | - | -
CCCC(=O)Nc1ccc(C(=O)NNC(=S)NC(=O)c2cccs2)cc1 | - | - | - | - | - | -
COc1cccc2cc(C(=O)CS(=O)(=O)c3ccc(Cl)cc3)c(=O)oc12 | - | - | 43 | . | . | -
O=C(OCc1cccc([N+](=O)[O-])c1)c1cc(=O)[nH]c2ccccc12 | - | - | - | - | - | -
Cc1nnc(SCC(=O)N2CCc3ccccc32)s1 | 16 | - | - | - | - | -
CN(C)/C=N/c1cc(=O)[nH]c(=O)n1CC1CC1 | - | - | - | - | - | -
CCCCC[C@H](O)/C=C/[C@@H]1[C@@H](CCCCCCC(=O)O)[C@@H](O)C[C@H]1O | - | - | - | 83 | - | -
CCN(CC)CCNc1nc(-n2nc(C)cc2C)nc2sc3c(c12)CC(C)(C)OC3 | - | - | - | - | - | -
COC(=O)c1c(C)oc2ccc(N(C(=O)c3ccncc3)S(=O)(=O)c3ccc(C)cc3C)cc12 | - | 38 | - | - | - | -
COCCCn1c(=N)c(C(=O)NCc2ccc3c(c2)OCO3)cc2c(=O)n3ccccc3nc21 | - | - | 59 | - | - | -
O=S(=O)(NCCOCCNS(=O)(=O)c1ccccc1)c1ccccc1 | - | - | - | - | . | -
Cc1ccc(-c2c(=O)n(OCc3ccccn3)c3ccccc3[n+]2[O-])cc1 | - | . | . | - | - | .
O=C(Cc1ccc(Br)cc1)NNC(=O)c1cccs1 | . | - | - | . | . | -
CCSc1nnc(NC(=O)NC(CC)(C(F)(F)F)C(F)(F)F)s1 | - | 79 | - | - | - | 66
Cc1ccc(N(CC(=O)NC2CCCC2)C(=O)CNC(=O)c2cccs2)cc1F | - | - | - | . | . | -
COc1cc(OC)c(OC)cc1/C=N/NC(=O)c1cc(-c2cccn2C)n[nH]1 | - | - | 59 | - | - | -
CC(C)(C)C(=O)Oc1cccc(Nc2ncnc3ccccc23)c1 | - | - | - | - | - | -
